Results taken from ChEMBL document CHEMBL1151452, “Novel trypanocidal analogs of 5'-(methylthio)-adenosine” (Antimicrob Agents Chemother, 2008).
Blank lines part the entries; values can stand above or below the compound they belong to. The source made the active and inactive calls. The rule behind the calls is not given here.

What was measured:
[1] = system: Trypanosoma brucei brucei; assay: Activity at bloodstream Trypanosoma brucei brucei 5'-deoxy-5'-(methylthio)-adenosine phosphorylase by spectrophotometry in presence of 50 mM PO4- relative to control; conditions: LAB 110 EATRO
Method in brief: (§1)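 Enzyme was a cell-free extract of bloodstream trypanosomes harvested from rats. It was prepared by freeze-thawing three times in dry ice-methanol, spinning at 5,000 × g for 10 min, and dialysing 1 h (0.05 M Tris-HCl, 0.1 mM EDTA, 1 mM 2-mercaptoethanol, pH 7.4) to remove phosphate. The mix held 0 or 50 mM potassium phosphate pH 7.4, xanthine oxidase and 25–500 μM substrate. Adenine-derived 2,8-dihydroxyadenine was read at 305 nm over 1 h at 37°C. Activity is expressed relative to MTA.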

[2] = system: Trypanosoma brucei brucei; assay: Antitrypanosomal activity against bloodstream form of Trypanosoma brucei brucei LAB 110 EATRO after 48 hrs by Z1 zoulter counter; format: functional, organism-based; conditions: for IC50: Trypanosoma brucei, LAB 110 EATRO, 48 h
Method in brief: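 Bloodstream forms were grown axenically in HMI-18 (IMDM with 1 μM hypoxanthine and 20% horse serum). Compounds were dissolved in water or DMSO, with final DMSO ≤0.3%. […] Parasites were counted by Coulter counter.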

[3] = system: Trypanosoma brucei brucei; assay: Activity at bloodstream Trypanosoma brucei brucei 5'-deoxy-5'-(methylthio)-adenosine phosphorylase by spectrophotometry relative to control; design: concentration or dose not given beside the values; conditions: LAB 110 EATRO; method in brief: as §1
[4] = system: Trypanosoma brucei brucei; assay: Growth stimulation of diamidine and melarsoprol-resistant bloodstream form of Trypanosoma brucei brucei isolate KETRI 243-As10-3 at 100 uM after 48 hrs by Z1 zoulter counter; format: functional, organism-based
[5] = species on record: Mus musculus; assay: Activity at mouse liver 5'-deoxy-5'-(methylthio)-adenosine phosphorylase; design: concentration or dose not given beside the values
[6] = system: Trypanosoma brucei rhodesiense; assay: Growth stimulation of pentamidine and melarsoprol-resistant bloodstream form of Trypanosoma brucei rhodesiense isolate KETRI 243 at 100 uM after 48 hrs by Z1 zoulter counter

SMILES: Nc1ncnc2c1ccn2[C@@H]1O[C@H](CSCCO)[C@@H](O)[C@H]1O
- Activity [1]: 0%
- IC50 [2]: 0.042 µM
- Activity [3]: 0%

SMILES: CNC[C@H]1O[C@@H](n2cnc3c(N)ncnc32)[C@H](O)[C@@H]1O
- Activity [1]: 4%
- IC50 [2]: > 100 µM
- Activity [3]: 0%

SMILES: CSC[C@H]1O[C@@H](n2ccc3c(N)ncnc32)[C@H](O)[C@@H]1O
- Activity [1]: 0%
- IC50 [2]: 67 µM
- Activity [3]: 0%

SMILES: Nc1ncnc2c1ncn2[C@H]1C[C@H](O)[C@@H](CSCCO)O1
- Activity [1]: 100%
- IC50 [2]: > 100 µM
- Activity [3]: 81%
- Activity [4]: Active

SMILES: CC(=O)OCCSC[C@H]1O[C@@H](n2cnc3c2ncn2ccnc32)[C@H](OC(C)=O)[C@@H]1OC(C)=O
- IC50 [2]: 35 µM

SMILES: Nc1ncnc2c1ncn2[C@@H]1O[C@H](CSCCF)[C@@H](O)[C@H]1O
- Activity [1]: 75.3%
- IC50 [2]: 0.2 µM
- Activity [3]: 29.3%
- Activity [5]: 64%

SMILES: CSC[C@H]1O[C@@H](n2ccc3c(NC(C)=O)ncnc32)[C@H](OC(C)=O)[C@@H]1OC(C)=O
- IC50 [2]: 46 µM

SMILES: CC(=O)OCCSC[C@@H]1C[C@@H](OC(C)=O)[C@H](n2cnc3c(N)ncnc32)O1
- IC50 [2]: 0.64 µM

SMILES: CC(=O)OCCSC[C@H]1O[C@@H](n2cnc3c(N)ncnc32)[C@H](OC(C)=O)[C@@H]1OC(C)=O
- IC50 [2]: 0.32 µM

- Activity [1]: 47.5%
- Activity [3]: 31.3%
- Activity [5]: 64%
SMILES: Nc1ncnc2c1ncn2[C@@H]1O[C@H](CSCCCF)[C@@H](O)[C@H]1O
- IC50 [2]: 120 µM

SMILES: Nc1ncnc2c1ncn2C[C@@H](O)CSCCO
- IC50 [2]: > 100 µM

- Activity [1]: 100%
- Activity [3]: 100%
- Activity [5]: 100%
SMILES: CSC[C@H]1O[C@@H](n2cnc3c(N)ncnc32)[C@H](O)[C@@H]1O [METHYLTHIOADENOSINE]
- IC50 [2]: 100 µM

- Activity [1]: 57.5%
- Activity [3]: 26%
- Activity [5]: 100%
SMILES: CCCSC[C@H]1O[C@@H](n2cnc3c(N)ncnc32)[C@H](O)[C@@H]1O
- IC50 [2]: 46 µM

SMILES: Nc1ncnc2c1ncn2C[C@H](O)CSCCO
- IC50 [2]: 60 µM

SMILES: Nc1ncnc2c1ncn2[C@@H]1O[C@H](CSCCO)[C@@H](O)[C@H]1O
- Activity [1]: 96%
- IC50 [2]: 0.54 µM
- Activity [3]: 100%

SMILES: CC(=O)OCCSC[C@H]1O[C@@H](n2ccc3c(N)ncnc32)[C@H](OC(C)=O)[C@@H]1OC(C)=O
- IC50 [2]: 0.145 µM

- Activity [1]: 84%
- Activity [3]: 34%
SMILES: COC(=O)CSC[C@H]1O[C@@H](n2cnc3c(N)ncnc32)[C@H](O)[C@@H]1O
- IC50 [2]: 130 µM

SMILES: CC(=O)OCCSC[C@H]1O[C@@H](n2cnc3c(N)nc(N)nc32)[C@H](OC(C)=O)[C@@H]1OC(C)=O
- IC50 [2]: 12.5 µM

SMILES: CC(=O)OCCSC[C@H]1O[C@@H](n2cnc3c(F)ncnc32)[C@H](OC(C)=O)[C@@H]1OC(C)=O
- IC50 [2]: > 100 µM

SMILES: CC(=O)OCCSC[C@H]1O[C@@H](n2cnc3c(N)nc(F)nc32)[C@H](OC(C)=O)[C@@H]1OC(C)=O
- IC50 [2]: 2.75 µM

- Activity [1]: 76.2%
- Activity [3]: 26.9%
- Activity [5]: 100%
SMILES: CCSC[C@H]1O[C@@H](n2cnc3c(N)ncnc32)[C@H](O)[C@@H]1O

SMILES: CC(=O)OCCSC[C@H]1O[C@@H](n2cnc3c(N)ncnc32)C[C@@H]1OC(C)=O
- IC50 [2]: 22 µM

SMILES: CC(=O)OCCSC[C@H](COC(C)=O)O[C@H](COC(C)=O)n1cnc2c(N)ncnc21
- IC50 [2]: 5.3 µM

SMILES: CC(=O)OCCSC[C@H]1O[C@@H](n2cnc3cncnc32)[C@H](OC(C)=O)[C@@H]1OC(C)=O
- IC50 [2]: 3.65 µM

SMILES: OCCSC[C@H]1O[C@@H](n2cnc3c2ncn2ccnc32)[C@H](O)[C@@H]1O
- Activity [1]: 56%
- IC50 [2]: > 100 µM
- Activity [3]: 62%

SMILES: NC(=O)c1ncn([C@@H]2O[C@H](CSCCO)[C@@H](O)[C@H]2O)n1
- Activity [1]: 61%
- inhibition (INH) [2]: 9%
- Activity [3]: 70%
- Activity [6]: Active

SMILES: CC(=O)O[C@@H]1[C@H](OC(C)=O)[C@@H](CSCCF)O[C@H]1n1cnc2c(N)ncnc21
- IC50 [2]: 0.83 µM

- Activity [1]: 72.5%
- Activity [3]: 27.4%
SMILES: Nc1ncnc2c1ncn2[C@@H]1O[C@H](CSCCCO)[C@@H](O)[C@H]1O
- IC50 [2]: 170 µM

SMILES: Nc1ncnc2c1ncn2[C@H]1CC[C@@H](CSCCO)O1
- Activity [1]: 17%
- IC50 [2]: 100 µM
- Activity [3]: 18%

SMILES: Nc1nc(F)nc2c1ncn2[C@@H]1O[C@H](CSCCO)[C@@H](O)[C@H]1O
- Activity [1]: 148%
- IC50 [2]: 1.9 µM
- Activity [3]: 106%

SMILES: OCCSC[C@H]1O[C@@H](n2cnc3cncnc32)[C@H](O)[C@@H]1O
- Activity [1]: 11%
- IC50 [2]: 34 µM
- Activity [3]: 4%

SMILES: Nc1ncnc2c([C@@H]3N[C@H](CSCCO)[C@@H](O)[C@H]3O)c[nH]c12
- IC50 [2]: > 10 µM

SMILES: Nc1ncnc2c1ncn2[C@@H]1O[C@H](CSCCO)C[C@H]1O
- Activity [1]: 39.4%
- IC50 [2]: 12.5 µM
- Activity [3]: 37.8%

SMILES: Cc1ncnc2c1ncn2[C@@H]1O[C@H](CSCCO)[C@@H](O)[C@H]1O
- Activity [1]: 2%
- IC50 [2]: 24.5 µM
- Activity [3]: 25%

SMILES: CC(=O)OCCSC[C@H]1O[C@@H](n2cnc(C(N)=O)n2)[C@H](OC(C)=O)[C@@H]1OC(C)=O
- IC50 [2]: 26.5 µM

SMILES: OCCSC[C@H]1O[C@@H](n2cnc3c(O)ncnc32)[C@H](O)[C@@H]1O
- Activity [1]: 0%
- IC50 [2]: > 100 µM
- Activity [3]: 0%

SMILES: Nc1ncnc2c1ncn2[C@@H](CO)O[C@@H](CO)CSCCO
- Activity [1]: 44%
- IC50 [2]: 14 µM
- Activity [3]: 0%

SMILES: OCCSC[C@H]1O[C@@H](n2cnc3c(F)ncnc32)[C@H](O)[C@@H]1O
- Activity [1]: 42%
- IC50 [2]: > 100 µM
- Activity [3]: 60%

SMILES: Nc1ncnc2c1ncn2COCCSCCO
- Activity [1]: 56%
- IC50 [2]: 64 µM
- Activity [3]: 78%

SMILES: Nc1ncnc2c1nnn2[C@@H]1O[C@H](CSCCO)[C@@H](O)[C@H]1O
- IC50 [2]: 7 µM

SMILES: Nc1nc(N)c2ncn([C@@H]3O[C@H](CSCCO)[C@@H](O)[C@H]3O)c2n1
- Activity [1]: 29%
- IC50 [2]: 3.9 µM
- Activity [3]: 18%

SMILES: CC(=O)OCCSC[C@H]1O[C@@H](n2cnc3c(C)ncnc32)[C@H](OC(C)=O)[C@@H]1OC(C)=O
- IC50 [2]: 9.3 µM

SMILES: NCCSC[C@H]1O[C@@H](n2cnc3c(N)ncnc32)[C@H](O)[C@@H]1O
- IC50 [2]: > 100 µM
- Activity [6]: Active

SMILES: NCCCSC[C@H]1O[C@@H](n2cnc3c(N)ncnc32)[C@H](O)[C@@H]1O
- Activity [1]: 46%
- IC50 [2]: > 100 µM
- Activity [3]: 60%
